Screening results (PubChem)
CHRM1 antagonist: blocks human M1 muscarinic receptor | CHO-K1 hM1, Fluo-8 calcium fluorescence, ACh EC80 antagonist | inhibition, % at 3 µM | actives 1.3% (n = 360,000);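 active = percent inhibition above its own plate's cutoff, namely the mean of that plate's compound wells plus 3 SD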;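 also: peak over basal fluorescence ratio during 140 s after agonist addition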
Target sequence (P11229 whole entry, looked up): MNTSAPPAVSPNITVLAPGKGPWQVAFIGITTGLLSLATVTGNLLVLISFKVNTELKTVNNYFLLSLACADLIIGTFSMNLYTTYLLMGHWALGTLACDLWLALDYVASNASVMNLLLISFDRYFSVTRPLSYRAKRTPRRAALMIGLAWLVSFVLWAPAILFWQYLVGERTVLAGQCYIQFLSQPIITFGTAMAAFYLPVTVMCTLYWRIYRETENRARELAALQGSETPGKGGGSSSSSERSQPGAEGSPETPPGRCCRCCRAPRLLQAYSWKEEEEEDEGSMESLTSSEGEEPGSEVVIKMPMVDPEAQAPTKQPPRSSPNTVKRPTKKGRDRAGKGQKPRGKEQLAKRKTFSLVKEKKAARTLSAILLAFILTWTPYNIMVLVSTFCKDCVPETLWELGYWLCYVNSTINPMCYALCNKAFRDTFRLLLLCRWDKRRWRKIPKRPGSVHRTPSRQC
TAAR1 antagonist: human TAAR1 antagonism; Q96RJ0; actives 1.5% (n = 360,000); CHO RD-HGA16 TAAR1, Fluo-8 calcium fluorescence, antagonist; AID 624466; inhibition, % at 3 µM;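 active = inhibition above a per-plate cutoff, the mean inhibition of test compounds on that plate plus 3 SD, cut at about 49% in these data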
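Material: RD-HGA16 CHO cells with stable hTAAR1 and Gα16; Dosing: single nominal final test compound concentration of 3 µM; Schedule: seeding 17-24 h prior, 75-min 37 °C, 30-min RT dye loading; Detection: kinetic Fluo-8 calcium fluorescence measurement; Measure: % inhibition from peak post-agonist over basal fluorescence ratio; Benchmarks: vehicle and agonist controls.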
HTR2A ag: mouse HTR2A agonism via beta-arrestin recruitment; AID 624169; P35363; activation, % at 7.6 µM; CHO-K1 mHTR2A beta-arrestin complementation, luminescence; percent of 30 µM serotonin response; actives 0.66% (n = 360,000);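 active = activation above a run cutoff, the mean activation of all tested compounds plus 3 SD, cut at about 14% in these data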
M1 ag: agonists of human M1 muscarinic receptor. AID 588814. activation, % at 3 µM. actives 0.33% (n = 360,000). CHO-K1 hM1, Fluo-8 calcium fluorescence, agonist mode; 0% DMSO, 100% acetylcholine EC100. P11229;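 active = activation above the run's mean compound activation plus 3 SD, cut at about 16% in these data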;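 also: peak over basal fluorescence ratio within a 140 s kinetic read after compound addition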
TAAR1 agonist: agonists of human TAAR1; AID 624467; Q96RJ0; activation, % at 3 µM; CHO RD-HGA16 TAAR1, Fluo-8 calcium fluorescence; vehicle wells 0%, saturating PEA agonist 100%; actives 0.99% (n = 360,000);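 active = activation above the mean activation of all test compounds in the run plus 3 SD, cut at about 38% in these data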
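Test system: RD-HGA16 (CHO) cells co-expressing Gα16 and hTAAR1 / Benchmarks: DMSO vehicle as 0%, PEA at EC100 as 100% / Repeats: no replicates (n 1) / Measure: % activation from peak over basal fluorescence ratio, DMSO-to-PEA scaled / Timing: 17-24 h plating, Fluo-8 75 min 37 °C, 30 min RT / Technique: kinetic Fluo-8 calcium fluorescence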
CHRM1 PAM: positive allosteric modulators of human M1 muscarinic receptor | AID 588819 | P11229 | CHO-K1 hM1, Fluo-8 calcium fluorescence, ACh EC20; 0% = ACh EC20, 100% = maximal ACh | activation, % at 3 µM | actives 0.088% (n = 360,000); in the data active = activation above about 19%, passing the limit was not always enough
Hits are given with their value; n = inactive; x = no result given. Only some compounds are listed: those with a hit (about 3.9% of all), similar ones and a draw of the others.

SMILES | CHRM1 antagonist | TAAR1 antagonist | HTR2A ag | M1 ag | TAAR1 agonist | CHRM1 PAM
O=C(COC(=O)c1ccc(S(=O)(=O)N2CCCC2)cc1)Nc1cccc(Br)c1 | 28.7 | n | n | n | n | n
CCOC(=O)c1ccc(NC(=S)N2CCCC(C(=O)OCC)C2)cc1 (stereo not drawn) | 69 | n | n | 76 | n | n
COc1ccc(NC(=O)c2cc(-c3cc(OC)c(OC)c(OC)c3)nc3ccccc23)cc1OC | n | 55 | n | n | n | n
O=C(OCc1cn([C@@H]2CN(Cc3cccs3)[C@@H](c3ccc(Cl)cc3)C[C@H]2O)nn1)c1ccccc1 | n | n | n | n | n | n
Cc1ccc2c(c1)C(=O)C(=O)N2CCCOc1ccccc1C | n | n | n | n | n | n
CCCN1CCc2c(sc(NC(=O)C3CCN(S(=O)(=O)c4cccs4)CC3)c2C(N)=O)C1 | 53.4 | n | n | n | n | n
c1ccc(CCCNc2ncnc3nc[nH]c23)cc1 | n | n | n | 20.5 | n | n
O=C(C1CCCCC1)N1CCC2CC1c1cc(-c3ccc4c(c3)OCO4)ccc12 (stereo not drawn) | 35.1 | n | n | n | n | n
O=C(CSc1nc(=O)n(CCCN2CCOCC2)c2c1CCCC2)Nc1ccc(F)cc1 | 31 | n | n | n | n | n
NC(=O)c1ccsc1NC(=O)COC(=O)c1ccc(Cl)cc1 | n | n | n | n | n | n
Cc1cc(NC(=O)CC2(CC(=O)O)CCCC2)n(C)n1 | n | n | n | n | n | n
Cc1onc(-c2ccccc2)c1C(=O)NNC(=S)NC(=O)c1ccc(Br)cc1 | n | n | n | 75 | n | n
O=C(COC(=O)c1c(F)cccc1F)Nc1cccc(S(=O)(=O)N2CCCCC2)c1 | n | 49.8 | n | n | n | n
COc1cc2[nH]c(=O)n(CCC(=O)NCCCN3CCN(c4ccccc4F)CC3)c(=O)c2cc1OC | n | n | n | n | n | n
CCN(c1ccccc1)S(=O)(=O)c1ccc(OC)c(NC(=O)Cc2ccccc2OC)c1 | n | n | n | n | n | n
C=Cn1cc[n+](CC(=O)c2ccc(Cl)c(Cl)c2)c1 | n | n | n | n | n | n
c1ccc2c(C[C@@H]3CNCCN3CC3CCCCC3)cccc2c1 | n | n | n | n | 41 | n
Cc1cc(C)c(S(=O)(=O)NCCCn2ccnc2)cc1C | n | n | n | n | n | n
O=C(Nc1ccn(Cc2ccccc2F)n1)c1ccc(COc2ccccc2Cl)cc1 | n | 54.9 | n | n | n | n
COc1cc(-c2cc(=O)c3ccc(O)cc3o2)cc(OC)c1OC | n | n | n | n | n | n
O=c1c2ccccc2nc(/C=C/c2ccccc2)n1CCCO | n | n | n | n | n | n
Cc1c([N+](=O)[O-])cc(C(=O)Nc2ccc3ncccc3c2)cc1[N+](=O)[O-] | n | n | n | n | n | n
Cc1ccc(S(=O)(=O)N2CCC(NC(=O)OC(C)C)CC2)cc1 | n | n | n | n | n | n
COCCCNC(=O)CN(c1cc(OC)ccc1OC)S(=O)(=O)c1ccccc1 | n | n | n | n | n | n
COc1ccc(N2CCN(C(=O)C3CCN(C(=O)c4cccc(Cl)c4)CC3)CC2)cc1 | n | n | n | n | n | n
SMILES | CHRM1 antagonist | TAAR1 antagonist | HTR2A ag | M1 ag | TAAR1 agonist | CHRM1 PAM
O=C1N=C(N2CCN(c3ccccc3)CC2)S/C1=C/c1cccs1 | n | n | n | n | n | n
COc1ccc(CCNC(=O)c2ccc(CS(=O)(=O)c3ccc(Cl)cc3)o2)cc1OC | 30.1 | n | n | n | n | n
CCCS(=O)(=O)NC(=O)C1(C)CCN(C(=O)c2ccccc2Br)C1 (stereo not drawn) | n | x | n | n | x | 27
CN1CCN(C(=O)C2CCN(c3ncc(C(F)(F)F)cc3Cl)CC2)CC1 | 72 | n | n | n | n | n
COc1ccc(-c2cc(=O)c3ccc(O)cc3o2)cc1 | n | n | n | n | n | 24
Cc1cc(C(=O)CSc2nn3c(=O)c(C(C)(C)C)nnc3s2)c(C)n1C | n | n | n | n | n | n
CCOC(=O)[C@]12CCC=C1N(Cc1cccc3ccccc13)C(=O)[C@H](CC(=O)N1CCN(C(=O)C3CC3)CC1)C2 | x | n | n | x | n | x
CC(CCCN(C)C)C(Cc1ccccc1)c1ccccc1 (stereo not drawn) | 80 | n | n | n | n | n
Cc1cc(S(=O)(=O)c2ccc(Cl)cc2)nc(S(=O)(=O)c2ccc(Cl)cc2)c1C#N | n | 68 | n | n | n | n
CCCNCc1cc(Br)ccc1OCC(=O)NCCc1ccccc1 | n | n | n | n | n | n
CCCNC(=O)c1ccccc1NC(=O)COc1cccc2c1OC(C)(C)C2 | n | 50 | n | n | n | n
CCc1c(-c2cccc(Cl)c2)ncn1CCc1ccccc1OC | x | n | x | x | n | x
OC1(c2cccc(C(F)(F)F)c2)CCN(c2ncnc3c2[nH]c2ccccc23)CC1 | n | 56.4 | n | n | n | n
O=C(CCN1C(=O)/C(=C\c2cccs2)SC1=S)Nc1ccccn1 | n | n | n | n | 44 | n
CC(C)Cc1nnc(NC(=O)CCC(=O)NC2CC2)s1 | n | n | n | n | n | n
CCOC(=O)NC(NCC(O)c1ccccc1)(C(F)(F)F)C(F)(F)F (stereo not drawn) | n | 55.7 | n | n | 67.4 | n
COc1ccccc1N1CCN(CCCN=C2CC(=O)N(C)C(=O)N2C)CC1 | n | n | n | n | n | n
CCOc1cc(C)c(S(=O)(=O)Nc2ccc3cn[nH]c3c2)cc1C | 32 | x | n | n | x | n
O=C(CN1CCCC1)N1c2ccccc2C=Cc2ccccc21 | 90.0 | n | n | n | n | n
C[C@H]1CN([C@@H](C)CO)C(=O)CCCn2nncc2CO[C@H]1CN(C)S(=O)(=O)c1ccc(Oc2ccccc2)nc1 | n | n | n | n | n | n
Cc1ccc(CN2CCN(Cc3cn[nH]c3-c3cccc(F)c3)CC2CCO)o1 (stereo not drawn) | n | n | n | n | n | n
N#Cc1c(-c2ccccc2)cc2nc3ccccc3n2c1N | n | n | n | n | n | n
Cc1ccc(C2c3c(n[nH]c3C)C(=O)N2Cc2ccccc2)cc1 (stereo not drawn) | x | n | x | x | n | x
COc1cccc(CNc2ccc3[nH]c(=O)[nH]c3c2)c1OCc1ccc(F)cc1 | n | 50 | n | n | n | n
CC(=O)N1CCN(c2ccccc2NC(=O)COc2cc(C)ccc2C(C)C)CC1 | 29.6 | n | n | n | n | n
